Laboratory results published in ChEMBL document CHEMBL1777695, “Design and synthesis of pironetin analogues with simplified structure and study of their interactions with microtubules” (Eur J Med Chem, 2011).
Activity calls are given as the source filed them. The calls are words filed in the database; no cut-off is given here.

How the values were obtained:
A2780 [1] = test: Resistance index, ratio of IC50 for human compound-resistant A2780AD cells to IC50 for human compound-sensitive A2780 cells
A549 [2] = test: Cell cycle arrest in human A549 cells assessed as minimum concentration required to induce accumulation at G2/M phase after 20 hrs by propidium iodide staining-based flow cytometry; type: functional
Summary of the method: (§1)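 A549 cells (RPMI 1640, 10% FCS, glutamine, antibiotics) exposed 20 h to ligand or vehicle. Cells fixed, RNase-treated and stained with propidium iodide. DNA content read by flow cytometry. The lowest concentration giving maximal G2/M arrest is reported.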

[3] = Cytotoxicity against compound-resistant human A2780AD cells after 24 hrs by MTT assay; type: functional, cell-based; conditions: A2780 ADR
Summary of the method: (§2)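 MTT proliferation assay in ovarian carcinoma A2780 and P-glycoprotein-overexpressing A2780AD cells, grown in RPMI 1640 with 10% FCS, glutamine, antibiotics and 0.25 units/mL bovine insulin. IC50 (50% inhibition of proliferation) is the mean ± standard error of two independent experiments in duplicate. Relative resistance is IC50 in A2780AD divided by IC50 in A2780.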

A549 [4] = test: Induction of apoptosis in human A549 cells after 20 hrs; type: functional, cell-based
A2780 [5] = test: Cytotoxicity against compound-sensitive human A2780 cells after 24 hrs by MTT assay; type: functional, cell-based; conditions: A2780, 24 h
Summary of the method: as §2

[6] = Displacement of pironetin from tubulin in cell-free system assessed as unbound pironetin concentration at 200 uM after 15 mins by HPLC method
Summary of the method: (§3)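 Tubulin (25 µM in GAB: 3.4 M glycerol, 10 mM sodium phosphate, 1 mM EGTA, 1 mM GTP, pH 6.5) preincubated 15 min at 37 °C with 200 µM analogue or DMSO. 30 µM pironetin then added for a further 15 min. Docetaxel (10 µM) added as internal standard. Unreacted pironetin extracted three times with CH2Cl2 and quantified by reverse-phase HPLC, UV at 230 nm. Mean of three measurements ± SE.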

[7] = Displacement of pironetin from tubulin in cell-free system assessed as bound pironetin concentration at 200 uM after 15 mins by HPLC method
Summary of the method: as §3

[8] = Inhibition of tubulin assembly assessed as concentration of tubulin required to produce assembly at 100 uM after 30 mins
Summary of the method: (§4)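 Purified tubulin (20 µM) incubated 30 min at 37 °C in GAB (3.4 M glycerol, 10 mM sodium phosphate, 1 mM EGTA, 1 mM GTP, pH 6.5) with 25 µM pironetin or docetaxel, 100 µM analogue, or DMSO vehicle. Critical concentration for assembly determined. Mean of five measurements ± SE.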

A549 [9] = test: Induction of abberant mitosis in human A549 cells assessed as metaphase mitotic cells with type III mitotic spindles at 200 uM after 4 hrs relative to control; type: functional, cell-based
Summary of the method: (§5)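 A549 cells grown overnight on coverslips, then treated 4 h with ligand (50 nM or 200 µM) or DMSO vehicle. Cells permeabilized with Triton X-100 and fixed in 3.7% formaldehyde. Microtubules stained with DM1A anti-α-tubulin antibody and DNA with Hoechst 33342. Spindle and microtubule morphology examined by epifluorescence microscopy.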

A549 [10] = test: Induction of microtubule cytoskeleton depolymerization in human A549 cells at 200 uM after 4 hrs by immunofluorescence assay; type: cell-based
A549 [11] = test: Induction of abberant mitosis in human A549 cells assessed as metaphase mitotic cells with DNA forming a ring surrounding mono-aster of microtubule at 200 uM after 4 hrs relative to control; type: functional, cell-based
Summary of the method: as §5

[12] = Inhibition of tubulin assembly assessed as concentration of tubulin required to produce assembly at 25 uM after 30 mins
Summary of the method: as §4

A549 [13] = test: Cell cycle arrest in human A549 cells assessed accumulation at G2/M phase at 50 nM after 20 hrs by propidium iodide staining-based flow cytometry; type: functional
Summary of the method: as §1

[14] = Binding affinity to tubulin after 15 min
Summary of the method: as §3

A549 [15] = test: Induction of microtubule cytoskeleton depolymerization in human A549 cells at 50 nM after 4 hrs by immunofluorescence assay; type: cell-based
Summary of the method: as §5

A549 [16] = test: Induction of abberant mitosis in human A549 cells assessed as metaphase mitotic cells with type III mitotic spindles at 50 nM after 4 hrs relative to control; type: functional, cell-based
Summary of the method: as §5

A549 [17] = test: Induction of abberant mitosis in human A549 cells assessed as metaphase mitotic cells with DNA forming a ring surrounding mono-aster of microtubule at 50 nM after 4 hrs relative to control; type: functional, cell-based
Summary of the method: as §5

Structure (SMILES) | Ratio IC50 (A2780 [1]) | Activity (A549 [2]) [µM] | IC50 [3] [µM] | Activity (A549 [4]) | IC50 (A2780 [5]) [µM] | Activity [6] [µM] | Activity [7] [µM] | Activity [8] [µM] | Activity (A549 [9]) | Activity (A549 [10]) | Activity (A549 [11]) | Activity [12] [µM] | Activity (A549 [13]) | Activity [14] [µM] | Activity (A549 [15]) | Activity (A549 [16]) | Activity (A549 [17])
CCCCC[C@@H](C[C@@H](O)C[C@H]1CC=CC(=O)O1)OC | 0.74 | 200 | 25.2 | inactive | 33.7 | – | – | – | – | – | – | – | – | – | – | – | –
CCCCC[C@H](C[C@H](O)C[C@@H]1CC=CC(=O)O1)OC | 1.3 | 100 | 30 | inactive | 22.9 | 10 | 4 | – | – | – | – | – | – | – | – | – | –
CCCCC[C@@H](C[C@H](O)C[C@@H]1CC=CC(=O)O1)OC | 0.74 | 100 | 26.3 | inactive | 35.4 | 10 | 4 | – | – | – | – | – | – | – | – | – | –
CCCCC[C@@H](CCC[C@@H]1CC=CC(=O)O1)OC | 0.77 | 50 | 11.5 | inactive | 14.9 | 15 | 10 | 3.75 | – | – | – | – | – | – | – | – | –
CCCCC[C@@H](CCC[C@H]1CC=CC(=O)O1)OC | 0.45 | 50 | 9 | inactive | 20.6 | – | – | 3.73 | Active | Active | Active | – | – | – | – | – | –
CCCCC[C@H](C[C@@H](O)C[C@H]1CC=CC(=O)O1)OC | 0.62 | 100 | 18.1 | inactive | 28.9 | – | – | 3.44 | – | – | – | – | – | – | – | – | –
CCCCC[C@H](C[C@@H](O)C[C@@H]1CC=CC(=O)O1)OC | 1.67 | 200 | 91.5 | inactive | 54.5 | – | – | – | – | – | – | – | – | – | – | – | –
CCCCC[C@@H](C[C@H](O)C[C@H]1CC=CC(=O)O1)OC | 0.89 | 200 | 48 | inactive | 53.7 | – | – | – | – | – | – | – | – | – | – | – | –
CCCCC[C@H](CCC[C@@H]1CC=CC(=O)O1)OC | 1.42 | 50 | 20.5 | – | 14.4 | 15 | 10 | 3.79 | Active | Active | Active | – | – | – | – | – | –
CC(=O)O[C@@]12CO[C@@H]1C[C@H](O)[C@@]1(C)C(=O)[C@H](O)C3=C(C)[C@@H](OC(=O)[C@H](O)[C@@H](NC(=O)OC(C)(C)C)c4ccccc4)C[C@@](O)([C@@H](OC(=O)c4ccccc4)[C@H]21)C3(C)C | – | – | – | – | – | – | – | – | – | – | – | 0.4 | – | – | – | – | –
CCCCC[C@@H](C[C@@H](O)C[C@@H]1CC=CC(=O)O1)OC | 0.93 | 200 | 46.3 | inactive | 49.4 | – | – | – | Active | Active | Active | – | – | – | – | – | –
CCCCC[C@H](C[C@H](O)C[C@H]1CC=CC(=O)O1)OC | 1.3 | 100 | 57.5 | inactive | 44 | 10 | 4 | 3.39 | – | – | – | – | – | – | – | – | –
CC(=O)O[C@H]1C(=O)[C@@]2(C)[C@H]([C@H](OC(=O)c3ccccc3)[C@]3(O)C[C@H](OC(=O)[C@H](O)[C@@H](NC(=O)c4ccccc4)c4ccccc4)C(C)=C1C3(C)C)[C@]1(OC(C)=O)CO[C@@H]1C[C@@H]2O [PACLITAXEL] | 1157 | – | 0.949 | – | 0.00082 | – | – | – | – | – | – | – | – | – | – | – | –
C/C=C/C[C@H](C)[C@@H](OC)[C@@H](C)[C@H](O)C[C@H]1OC(=O)C=C[C@H]1CC [PIRONETIN] | 1 | – | 0.003 | inactive | 0.0029 | – | – | – | – | – | – | > 15 | Active | 23.4 | Active | Active | Active
CCCCC[C@H](CCC[C@H]1CC=CC(=O)O1)OC | 0.7 | 50 | 12.2 | – | 17.1 | 15 | 10 | 3.85 | Active | Active | Active | – | – | – | – | – | –
